Assay outcomes: PubChem BioAssay, The Scripps Research Institute Molecular Screening Center
Most compounds without a hit are left out; they make up all but 3.9% or so of the library.
M1 PAM: potentiates human M1 receptor response to acetylcholine | CHO-K1 hM1, Fluo-8 calcium fluorescence, ACh EC20; 0% = ACh EC20, 100% = maximal ACh | activation, % at 3 µM | 0.088% of 360,000 active | AID 588819; in the data active = activation above about 19%, passing the limit was not always enough
M1 ag: activates human CHRM1 receptor | P11229 | 0.33% of 360,000 active | activation, % at 3 µM | CHO-K1 hM1, Fluo-8 calcium fluorescence, agonist mode; 0% DMSO, 100% acetylcholine EC100;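 active = activation above the run's mean compound activation plus 3 SD, cut at about 16% in these data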;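 also: peak over basal fluorescence ratio within a 140 s kinetic read after compound addition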
HTR2A ag: mouse HTR2A agonism via beta-arrestin recruitment | AID 624169 | activation, % at 7.6 µM | 0.66% of 360,000 active | CHO-K1 mHTR2A beta-arrestin complementation, luminescence; percent of 30 µM serotonin response;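 active = activation above a run cutoff, the mean activation of all tested compounds plus 3 SD, cut at about 14% in these data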;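 also: 0% = plate median of compound wells and 100% = 30 µM serotonin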
Target sequence (P35363 whole entry, looked up): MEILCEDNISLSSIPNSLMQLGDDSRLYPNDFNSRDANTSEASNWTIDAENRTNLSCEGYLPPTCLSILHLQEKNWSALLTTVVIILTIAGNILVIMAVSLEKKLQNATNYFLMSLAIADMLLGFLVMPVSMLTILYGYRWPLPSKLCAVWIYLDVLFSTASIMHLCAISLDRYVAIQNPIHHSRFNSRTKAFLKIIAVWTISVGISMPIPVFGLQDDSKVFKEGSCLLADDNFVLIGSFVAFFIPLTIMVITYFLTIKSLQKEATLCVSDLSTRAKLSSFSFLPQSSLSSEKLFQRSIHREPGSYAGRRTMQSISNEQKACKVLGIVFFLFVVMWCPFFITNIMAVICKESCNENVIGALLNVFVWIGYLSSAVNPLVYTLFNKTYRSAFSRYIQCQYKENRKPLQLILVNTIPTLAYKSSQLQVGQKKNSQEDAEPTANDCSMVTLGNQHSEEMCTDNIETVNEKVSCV
TAAR1 agonist: human TAAR1 agonism. CHO RD-HGA16 TAAR1, Fluo-8 calcium fluorescence; vehicle wells 0%, saturating PEA agonist 100%. 0.99% of 360,000 active. activation, % at 3 µM;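 active = activation above the mean activation of all test compounds in the run plus 3 SD, cut at about 38% in these data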
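Assay system: CHO-derived RD-HGA16 cells with stable Gα16 and human TAAR1; timing: 17-24 h seeding, 75 min 37 °C dye, 30 min RT; read-out: % activation from peak over basal fluorescence ratio, DMSO-to-PEA scaled; measured by: kinetic Fluo-8 calcium fluorescence; benchmarks: low control DMSO, high control PEA (EC100); doses: 3 µM single concentration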
M1 antag: human CHRM1 antagonism; CHO-K1 hM1, Fluo-8 calcium fluorescence, ACh EC80 antagonist; 1.3% of 360,000 active; inhibition, % at 3 µM; AID 588852;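 active = percent inhibition above its own plate's cutoff, namely the mean of that plate's compound wells plus 3 SD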;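 also: peak over basal fluorescence ratio during 140 s after agonist addition; 0% = ACh EC80 plus DMSO and 100% = DMSO alone without agonist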
TAAR1 antagonist: antagonists of human TAAR1; CHO RD-HGA16 TAAR1, Fluo-8 calcium fluorescence, antagonist; Q96RJ0; 1.5% of 360,000 active; inhibition, % at 3 µM;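 active = inhibition above a per-plate cutoff, the mean inhibition of test compounds on that plate plus 3 SD, cut at about 49% in these data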;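 also: 0% = DMSO plus EC80 beta-PEA response and 100% = DMSO alone without agonist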
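Test system: RD-HGA16 CHO cells with stable hTAAR1 and Gα16 / Probe or stimulus: EC80 β-phenethylamine stimulus / Times: seeding 17-24 h prior, 75-min 37 °C, 30-min RT dye loading / Detection: Fluo-8 calcium-sensitive fluorescence / Read-out basis: % inhibition scaled between DMSO and EC80 PEA controls / Repeats: singlicate, one well per test compound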
* hit, by the source's call; x = not tested or not shown.

SMILES	M1 PAM	M1 ag	HTR2A ag	TAAR1 agonist	M1 antag	TAAR1 antagonist
O=C1C(=O)N(CCN2CCOCC2)C(c2ccccc2F)/C1=C(\O)c1ccc(S(=O)(=O)N2CCOCC2)cc1 (stereo not drawn)	9	-3	-5	3	-8	-2
O=C(N/N=C/c1ccc(O)c(O)c1)c1ccc(CSc2cccc3cccnc23)cc1	4	24*	-3	13	-2	9
CCCN1CCc2c(sc3nc(SC)n(-c4ccccc4)c(=O)c23)C1	-6	-9	1	3	5	-15
O=C(/C(=C/c1ccc(Cl)cc1)c1nc2ccccc2[nH]1)c1ccccc1	-21	0	-7	13	94*	7
CSc1ncc(CN2CCN(CC=C(C)C)C(CCO)C2)cn1 (stereo not drawn)	-14	-10	1	2	27*	-14
CC1(c2ccccc2Cl)NC(=O)N(CC(=O)NCc2ccc3c(c2)OCO3)C1=O (stereo not drawn)	29*	2	13	2	-17	14
O=C(NCC1CCCO1)c1cccc(S(=O)(=O)N(Cc2ccccc2)c2ccccc2)c1 (stereo not drawn)	9	-4	11	0	-5	-10
COc1ccc(C(=O)Nc2ccc(C(=O)c3ccccc3)cc2)cc1	-14	-1	0	12	34	27
O=C(NCc1ccccc1F)c1ccncc1	15	3	1	1	-4	-1
CCOC(=O)[C@]12CCCC=C1N(Cc1ccco1)C(=O)[C@H](CC(=O)NCc1cccc3ccccc13)C2	x	x	0	3	x	50*
Cc1[nH]c2ccccc2c1CN1CCC(Cc2ccccc2)CC1	-6	-4	0	41*	16	7
COc1ccc(CC(=O)OC(C)C(=O)Nc2c(C)n(C)n(-c3ccccc3)c2=O)cc1OC (stereo not drawn)	11	-4	2	14	-12	-14
COc1ccc(NS(=O)(=O)c2ccc(NC(=O)Cc3cccs3)cc2)cc1	-1	7	-3	41*	15	15
O=C(CNC(=O)c1nc[nH]c1C(=O)N1CCc2ccccc2C1)OCc1ccccc1	-7	-6	-4	21	21	62*
CN(C(=O)[C@H]1O[C@@H](n2cnc(C(N)=O)n2)[C@H](O)[C@@H]1O)c1ccccc1	x	x	x	2	x	-2
O=C(c1c(F)cccc1F)N1CCN(c2ccccc2F)CC1	-4	0	-8	9	-4	-10
COCC(C)N=C1NN=C(c2c[nH]c3ccccc23)CS1 (stereo not drawn)	-1	-9	-5	26	4	-8
COCCNC(=O)/C(C#N)=C/c1c(N2CCN(c3cccc(Cl)c3)CC2)nc2c(C)cccn2c1=O	-1	-5	12	2	7	13
Cc1cccc2c(N=NC(=O)c3ccc(NS(=O)(=O)c4cccs4)cc3)c(O)[nH]c12	-24	-7	-4	5	37*	56*
CCOC(=O)Nc1ccc(N2CCOCC2)c(S(=O)(=O)N2CCOCC2)c1	4	-1	0	0	9	3
Cc1cccc(Cn2cnc3c(nnn3Cc3ccccc3F)c2=O)c1	-15	-3	5	18	20	60*
Cc1ccccc1OCCNc1cc(N2CC(C)NC(C)C2)ccc1[N+](=O)[O-] (stereo not drawn)	9	2	-11	49*	-14	23
CCN(CC(=O)Nc1c(F)cccc1F)C(=O)c1cc(S(=O)(=O)N(CC)CC)ccc1N1CCCCC1	4	-1	0	3	-7	-14
C/C(=N/NC(=O)c1cc(C)[nH]n1)c1ccncc1	3	-2	4	-2	-3	-6
CCN1CCN(CCNC(=O)c2ccc3nc(-c4cccc(C)c4)c(-c4cccc(C)c4)nc3c2)CC1	-25	-5	-9	4	83*	-19
SMILES	M1 PAM	M1 ag	HTR2A ag	TAAR1 agonist	M1 antag	TAAR1 antagonist
Cc1nc2ccccc2nc(C)c1=NOCc1cccc(Cl)c1	2	-1	2	-2	-1	2
CCOC(=O)CC1C(=O)NCCN1S(=O)(=O)c1ccc(NC(C)=O)cc1 (stereo not drawn)	9	2	8	2	-2	-17
CCOC(=O)c1c(C)[nH]c(C(=O)COC(=O)C(C)N2C(=O)C3CCCCC3C2=O)c1C (stereo not drawn)	-13	2	2	22	16	51*
Cc1[nH]c2ccccc2c1C(=O)CSc1nc2ccccc2c(=O)n1CCCN1CCOCC1	-10	1	-5	48*	24	71*
COc1ccc(N2CCN(CC(O)COC(c3ccccc3)c3ccccc3)CC2)cc1 (stereo not drawn)	-30	-11	-15	-2	25	-13
Cc1cccc(NC(=O)CCN2CCCC(C)C2)c1 (stereo not drawn)	3	-8	-4	2	-9	5
COc1cccc(N(C(=O)c2snc(C(N)=O)c2N)C(C(=O)NCC2CCCO2)c2cccs2)c1 (stereo not drawn)	9	-2	4	0	-9	16
Cc1cccc(C(=O)NC(=S)NNC(=O)c2ccccc2Cl)c1	-25	91*	-1	148*	27	107*
COc1ccc(OC)c(S(=O)(=O)Nc2cc3c(cc2N2CCCC2)n(C)c(=O)c(=O)n3C)c1	8	-6	1	2	-12	-27
CC(=O)Nc1ccc(CN2CCCC(C(=O)c3ccc(C(F)(F)F)cc3)C2)cc1 (stereo not drawn)	-38	-16	-3	2	51*	10
O=C(Nc1cccnc1)C1CC(=O)N(c2ccc(F)cc2)C1 (stereo not drawn)	1	-4	-6	4	1	0
CCOC(=O)COc1cc(OCC(=O)OCC)c2c3c(c(=O)oc2c1)CCCC3	-6	-10	2	-3	-5	-16
O=C(c1cc(-c2ccc(Cl)cc2)on1)N1CCc2ccccc2C1	2	-3	-3	39*	-7	3
O=C(OCCN1CCCC1)C1(c2ccccc2)CCCC1	-23	-5	-2	1	99*	-13
CC(C)(C)c1ccc(C(=O)NCCC(=O)N2CCN(c3ncccn3)CC2)cc1	6	-3	17*	8	-10	10
CC1=C(C(=O)N(C(C)C)C(C)C)CC(CC(=O)NC(c2ccccc2)c2ccccc2)C(=O)N1CCCN1CCCC1=O (stereo not drawn)	3	-6	2	1	-19	-18
COc1cccc(CN2CCc3ccc(NC(=O)CCc4ccc(C)cc4)cc3C2)c1O	-15	1	-2	1	38*	25
CC1=C(C(N)=O)C(c2cccs2)NC(=O)N1 (stereo not drawn)	7	-3	-2	1	-11	-23
Cc1c(NC(=O)/C=C/c2cn(-c3ccccc3)nc2-c2ccccc2)c(=O)n(-c2ccccc2)n1C	-9	11	2	12	15	52*
CCCN(CC(=O)Nc1ccccc1C)C(=O)c1ccc(C2SCCS2)cc1	5	-1	5	2	-5	16
